For one data set, the system named is Human alphaherpesvirus 3. As to the kind of experiment: Antiviral activity against VZV infected in human HFF cells assessed as reduction in cytopathic effect after 7 days by crystal violet staining. The settings on record: Human alphaherpesvirus 3, HFF, 168 h. The format is functional, organism-based. In general terms: Protection from cytopathic effect is a common read-out in antiviral testing.

A short description of data set [1]: Cytotoxicity against human HSB2 cells after 7 days by Cell-Titer Glo assay. The data set is classed as cell-based, CCRF-HSB-2. The method, boiled down: (§1)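 Uninfected Akata, BCBL1, HSB-2 or MOLT-3 cells incubated with compound for seven days under the matching antiviral-assay conditions. CellTiter-Glo added and luminescence read. CC50 is the concentration reducing cell number by 50%.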

A further data set deals with Human alphaherpesvirus 2. As to the kind of experiment: Antiviral activity against HSV-2 infected in human HFF cells assessed as reduction in cytopathic effect after 3 days by crystal violet staining. The format is functional, organism-based. The following applies: Human alphaherpesvirus 2, HFF, 72 h. The method, boiled down:
(§2)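 Compound diluted over HFF monolayers, then HSV-1 (E-377) or HSV-2 (MS) added at MOI about 0.01 PFU/cell. Held 3 days in humidified 5% CO2. Stained 4 h with 0.1% crystal violet in formalin, rinsed, dried 24 h, and absorbance read at 595 nm. EC50 is 50% CPE reduction. Duplicate wells.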

The subject of the next data set is Human gammaherpesvirus 8. The experiment in a line: Antiviral activity against HHV-8 infected in human BCBL1 cells assessed as reduction in viral DNA after 7 days by qPCR analysis. The format is functional, organism-based. The settings on record: Human gammaherpesvirus 8, BCBL1, 168 h. The method, boiled down:
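BCBL1 cells kept in RPMI 1640 with 10% FBS, penicillin, gentamycin and L-glutamine. Lytic infection induced with phorbol 12-myristate 13-acetate, then cells added to triplicate compound dilutions. Incubation 7 days at 37 °C in humidified CO2. EC50 is the concentration halving viral DNA accumulation.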
On the technique in general: Real-time PCR tracks product formation cycle by cycle.

Data set [2] can be described thus: Cytotoxicity against human MOLT3 cells after 7 days by Cell-Titer Glo assay. The format is cell-based, MOLT-3. The method, boiled down:
as §1

Data set [3] can be described thus: Cytotoxicity against human BCBL1 cells after 7 days by Cell-Titer Glo assay. The format is cell-based. The method, boiled down:
as §1

For a further data set, the system named is Human alphaherpesvirus 1. As to the kind of experiment: Antiviral activity against HSV-1 infected in human HFF cells assessed as reduction in cytopathic effect after 3 days by crystal violet staining. The data set is classed as functional, organism-based. The settings on record: Human alphaherpesvirus 1, HFF, 72 h. The method, boiled down:
as §2

Data set [4] is described as follows: Antiviral activity against HHV-6A infected in human HSB2 cells assessed as reduction in viral DNA after 7 days by hybridization assay. The following applies: Human betaherpesvirus 6A, HSB2, 168 h. The data set is classed as functional, cell-based, Human herpesvirus 6A. The method, boiled down: (§3)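 Compound serially diluted in medium. Uninfected HSB-2 cells were infected with HHV-6A (GS)-infected HSB-2 cells, and Molt-3 cells with HHV-6B (Z29)-infected Molt-3 cells. Incubation 7 days at 37 °C. Lysis in 4.5 M NaCl/1.2 M NaOH, then transfer to nylon membrane. Viral DNA quantified by digoxigenin-probe hybridization and EC50 calculated. Duplicate wells.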

A short description of data set [5]: Antiviral activity against HHV-6B infected in human Molt3 cells assessed as reduction in viral DNA after 7 days by hybridization assay. The data set is classed as functional, cell-based, Human herpesvirus 6B. The settings on record: Human betaherpesvirus 6B, MOLT-3, 168 h. The method, boiled down:
as §3

Another data set has as its system Human gammaherpesvirus 4. The experiment in a line: Antiviral activity against EBV Akata infected in human Akata cells assessed as reduction in viral DNA after 72 hrs by hybridization assay. The data set is classed as functional, organism-based. The settings on record: human gammaherpesvirus 4, Akata. The method, boiled down: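 Akata cells kept in RPMI 1640 with 10% FBS, L-glutamine, penicillin and gentamicin. Latent infection was switched to productive by adding goat anti-human IgG, and cells were seeded into compound dilutions made in growth medium. After 72 h the DNA was denatured and blotted onto nylon membrane. Viral DNA was measured with a digoxigenin-labeled probe plus anti-hapten antibody. EC50 is the concentration halving viral DNA. Duplicate wells.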

Data set [6] can be described thus: Cytotoxicity against human HFF cells after 3 to 8 days by crystal voilet staining. The data set is classed as cell-based. The method, boiled down: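 Uninfected HFF cells exposed to the same concentrations as in the CPE assays (3 days for HSV, 7 for VZV, […]). Stained with crystal violet. CC50 is the concentration reducing cell number by 50%. Duplicate wells.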

For another data set, the system named is Human betaherpesvirus 5. As to the kind of experiment: Antiviral activity against HCMV infected in human HFF cells assessed as reduction in cytopathic effect after 8 days by plaque reduction assay. The format is functional, organism-based. The following applies: Human betaherpesvirus 5, HFF, 192 h. The method, boiled down:
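HFF monolayers seeded 2 days ahead and infected with AD169 at about 30 plaques per well, with 1 h adsorption. Compound was then added in MEM with 2% FBS, L-glutamine, penicillin, gentamycin and pooled human gamma globulin. After 8 days, neutral red stain and plaque counts by stereomicroscope. EC50 interpolated. Duplicate wells.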

Data set [7] can be described thus: Cytotoxicity against human Akata cells after 7 days by Cell-Titer Glo assay. The data set is classed as cell-based. The method, boiled down:
as §1

These results are taken from ChEMBL document CHEMBL2034823, “Synthesis and antiviral activity of certain second generation methylenecyclopropane nucleosides” (Bioorg Med Chem, 2012).

Broadly, the IC50 is the concentration at which inhibition is half-maximal. Broadly, the CC50 is the concentration that lowers cell viability or growth by half.

For `CNc1nc(N)nc2c1ncn2/C=C1/CC1(CO)CO`, the IC50 with Human alphaherpesvirus 3 is over 300 µM; with Human alphaherpesvirus 2 it was over 300 µM; in the data set on Human gammaherpesvirus 8, 62 µM; with Human alphaherpesvirus 1 it was over 300 µM; in data set [4], over 20 µM; in data set [5] it was over 20 µM. Besides, the concentration for half-maximal inhibition (IC50) in the data set with Human gammaherpesvirus 4 is over 24 µM; in the data set with Human betaherpesvirus 5 it was over 300 µM. The half-maximal cytotoxic concentration (CC50) at 168 h in [1] was over 20 µM; in data set [2], over 20 µM; in data set [3], 67 µM; in data set [7], over 24 µM. Also, in [6], the midpoint of cytotoxicity, the CC50, lay at 265 µM.

For the compound `CCCCOc1nc(N)nc2c1ncn2/C=C1/CC1(CO)CO`, the half-inhibitory concentration (IC50) is over 100 µM in the data set on Human alphaherpesvirus 3; over 300 µM in the data set on Human alphaherpesvirus 2; over 20 µM in the data set on Human gammaherpesvirus 8; over 300 µM in the data set on Human alphaherpesvirus 1; over 20 µM in data set [4]; 3.2 µM in data set [5]. Further, the IC50 in the data set on Human gammaherpesvirus 4 and with Human betaherpesvirus 5 was 1.6 µM in each case. Moreover, the CC50 at 168 h in data set [1], in [2], in data set [3] and in data set [7] was over 20 µM in each case. This compound also had a CC50 in [6] of over 300 µM.

As to `CCCCCCSc1nc(N)nc2c1ncn2/C=C1/CC1(CO)CO`, the concentration for half-maximal inhibition (IC50) is over 300 µM in the data set with Human alphaherpesvirus 3; over 300 µM with Human alphaherpesvirus 2; over 20 µM in the data set on Human gammaherpesvirus 8; over 300 µM with Human alphaherpesvirus 1; over 20 µM in data set [4]; 5.4 µM in data set [5]. For the same compound, the IC50 in the data set with Human gammaherpesvirus 4 is 7.1 µM; in the data set with Human betaherpesvirus 5 it was over 50 µM. In addition, the CC50 at 168 h in [1] was 60 µM; in data set [2], over 20 µM; in data set [3], over 20 µM; in [7], over 20 µM. Further, in data set [6], the CC50 was over 300 µM.

For the compound `Nc1nc(OCc2ccccc2)c2ncn(/C=C3/CC3(CO)CO)c2n1`, the IC50 with Human alphaherpesvirus 3 was 53 µM; in the data set on Human alphaherpesvirus 2, over 300 µM; in the data set with Human gammaherpesvirus 8, over 20 µM; in the data set with Human alphaherpesvirus 1, over 300 µM; in data set [4], over 20 µM; in [5], over 20 µM. The concentration for half-maximal inhibition (IC50) with Human gammaherpesvirus 4 was over 20 µM; with Human betaherpesvirus 5, 45 µM. Besides, the CC50 at 168 h in data set [1], in data set [2], in data set [3] and in data set [7] was over 20 µM each time. Also, in data set [6], the CC50 is over 300 µM.

On to `CCOc1nc(N)nc2c1ncn2/C=C1/CC1(CO)CO`, for which the IC50 in the data set with Human alphaherpesvirus 3 was over 100 µM; in the data set with Human alphaherpesvirus 2 it was over 300 µM; in the data set with Human gammaherpesvirus 8, over 20 µM; with Human alphaherpesvirus 1 it was over 300 µM; in [4], over 20 µM; in [5] it was 11.2 µM. Also, the figures for the IC50 in the data set on Human gammaherpesvirus 4 and in the data set with Human betaherpesvirus 5 were 11.9 µM and 1.6 µM, respectively. Also, the CC50 at 168 h in data set [1], in data set [2], in data set [3] and in data set [7] was over 20 µM each time. This compound displayed a CC50 in data set [6] of over 300 µM.

As to `COc1nc(N)nc2nc[nH]c12`, the IC50 in the data set with Human alphaherpesvirus 3 was 7.4 µM; in the data set with Human alphaherpesvirus 2, over 300 µM; in the data set with Human gammaherpesvirus 8, 13 µM; with Human alphaherpesvirus 1, over 300 µM; in data set [4], over 20 µM; in data set [5], over 20 µM. In addition, the IC50 in the data set on Human gammaherpesvirus 4 came out at 1 µM; in the data set with Human betaherpesvirus 5, 2.8 µM. Also, the CC50 at 168 h is over 20 µM in data set [1], over 20 µM in data set [2], 51 µM in [3] and over 20 µM in [7]. The CC50 in data set [6] was found to be 171 µM.

On to `CCCCNc1nc(N)nc2c1ncn2/C=C1/CC1(CO)CO`, for which the IC50 in the data set on Human alphaherpesvirus 3 is over 300 µM; in the data set with Human alphaherpesvirus 2, over 300 µM; with Human gammaherpesvirus 8, over 20 µM; with Human alphaherpesvirus 1, over 300 µM; in data set [4], over 20 µM; in [5], over 20 µM. The IC50 with Human gammaherpesvirus 4 was over 24 µM; in the data set with Human betaherpesvirus 5 it was over 60 µM. The CC50 at 168 h in data set [1] is over 20 µM; in [2], over 20 µM; in data set [3], over 20 µM; in data set [7] it was over 24 µM. Also, the CC50 in [6] was over 300 µM.
